Reference: paper PMC6304448 (Heliyon, 2018)
Converted amounts (≈) assume the structure as drawn.

Assays:
Type in all cases: cell-based
[1] = tested on: Leishmania donovani promastigotes; assay: Antileishmanial assay; details: 72 h; for IC50: read-out: antileishmanial activity IC50; for IC90: read-out: antileishmanial activity IC90
Procedure, shortened: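 Leishmania donovani promastigote or axenic amastigote cultures at 2 × 10⁶ cells/ml were exposed to test compound and incubated at 26 °C for 72 hours. Growth was read by AlamarBlue. Pentamidine and amphotericin B served as positive controls. IC₅₀ and IC₉₀ were computed from dose-response curves.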

[2] = tested on: chloroquine sensitive (D6, Sierra Leone) strain of Plasmodium falciparum; assay: Antimalarial assay; details: D6, 72 h, read-out: antimalarial activity IC50
Procedure, shortened: (§1)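 Test compound was dissolved in DMSO (2 mg/ml stock) and serially diluted. It was then added to P. falciparum culture (2% parasitemia, 2% hematocrit) in RPMI 1640 with 10% human serum and 60 μg/mL amikacin. Plates were held under 90% N₂/5% O₂/5% CO₂ at 37 °C for 72 hours. Parasite LDH was assayed with Malstat reagent for 30 min, then NBT/PES for 1 h in the dark. The reaction was stopped with 5% acetic acid and read at 650 nm. Chloroquine and artemisinin were positive controls and DMSO (0.25%) the negative control. IC₅₀ came from percent growth versus concentration curves.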

[3] = In-vitro cytotoxicity assay; details: African green monkey, VERO cells (mammalian kidney fibroblasts, ATCC)
Procedure, shortened: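 VERO cells were seeded at 25,000 cells/well and incubated for 24 h. Test compound was added at a range of concentrations and incubated a further 48 h. Viable cells were quantified by a modified Neutral Red uptake method. Doxorubicin was the positive control and DMSO the negative control. IC₅₀ was derived from dose-response curves.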

[4] = tested on: chloroquine resistant (W2, Indo China) strain of Plasmodium falciparum; assay: Antimalarial assay; details: W2, 72 h, read-out: antimalarial activity IC50
Procedure, shortened: as §1

| Structure (SMILES) | IC50 [1] [µg/mL] | IC90 [1] [µg/mL] | IC50 [2] [µg/mL] | IC50 at 48 h [3] [µg/mL] | IC50 [4] [µg/mL] |
| --- | --- | --- | --- | --- | --- |
| O=C1CC(O)C2c3c(ccc(O)c31)-c1ccc(O)c3c1C2(O)C(O)CC3=O (stereo not shown) [Compound 2, 3,6,6a,7,10-pentahydroxy-4,9-dioxo-4,5,6,6a,6b,7,8,9-octahydroperylene] | 4.4 (≈ 11.9 µM) | 9.54 (≈ 25.9 µM) | 4.24 (≈ 11.5 µM) | 3.59 (≈ 9.75 µM) | 3.65 (≈ 9.91 µM) |
| O=C1CC(O)C2(O)c3c(ccc(O)c31)-c1ccc(O)c3c1C2C1OC1C3O (stereo not shown) [Compound 1, 3,6,6a,9,10-pentahydroxy-7,8-epoxy-4-oxo-4,5,6,6a,6b,7,8,9-octahydroperylene] | 2.55 (≈ 6.92 µM) | 8.28 (≈ 22.5 µM) |  |  |  |
